Source: ChEMBL document CHEMBL1159127 (Bioorg Med Chem, 2010)
Values after ≈ are worked out from the molar mass of the structure shown.

Legend:
[1] = Aqueous solubility in phosphate buffer at pH 7.4; type: physicochemical
In short: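 Thermodynamic solubility by the Avdeef–Testa approach. About 1 mg of ground compound went into 1.0 mL of 1/15 M phosphate buffer (pH 7.4) […], shaken 48 h at 25 °C, then filtered (0.22 µm). Filtrate was diluted in DMF and quantified by reversed-phase HPLC-UV (263–288 nm) against a calibration curve.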

[2] = molecular target: T1, Aryl hydrocarbon receptor (Homo sapiens, UniProt P35869); test: Agonist activity at aryl hydrocarbon receptor in human MCF7 cells after 24 hrs CYP1A1-dependent EROD assay; type: functional, cell-based
T1 sequence (P35869 whole entry): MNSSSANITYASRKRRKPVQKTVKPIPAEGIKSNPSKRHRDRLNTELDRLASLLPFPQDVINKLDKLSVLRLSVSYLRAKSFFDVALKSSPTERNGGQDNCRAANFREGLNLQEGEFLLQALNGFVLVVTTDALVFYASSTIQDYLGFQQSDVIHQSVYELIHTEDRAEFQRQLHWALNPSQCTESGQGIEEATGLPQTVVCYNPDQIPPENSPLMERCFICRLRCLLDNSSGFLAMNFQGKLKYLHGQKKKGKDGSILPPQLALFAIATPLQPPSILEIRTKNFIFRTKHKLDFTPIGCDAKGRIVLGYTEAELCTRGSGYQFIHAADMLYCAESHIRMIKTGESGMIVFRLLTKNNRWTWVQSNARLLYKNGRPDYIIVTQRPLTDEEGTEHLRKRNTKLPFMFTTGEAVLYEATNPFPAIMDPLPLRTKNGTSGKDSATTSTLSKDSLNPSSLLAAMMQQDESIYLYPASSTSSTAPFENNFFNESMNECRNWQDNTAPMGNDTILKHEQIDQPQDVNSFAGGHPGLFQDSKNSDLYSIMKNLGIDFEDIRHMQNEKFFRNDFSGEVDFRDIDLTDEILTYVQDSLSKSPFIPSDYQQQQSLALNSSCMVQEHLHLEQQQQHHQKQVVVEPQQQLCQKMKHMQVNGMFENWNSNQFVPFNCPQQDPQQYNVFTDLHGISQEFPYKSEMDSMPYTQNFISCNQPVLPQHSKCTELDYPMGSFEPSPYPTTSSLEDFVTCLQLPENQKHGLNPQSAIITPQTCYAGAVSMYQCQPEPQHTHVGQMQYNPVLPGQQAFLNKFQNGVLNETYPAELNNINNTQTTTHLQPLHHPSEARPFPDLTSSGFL
In short: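 MCF-7 cells in high-glucose D-MEM with 10% FBS, plated at 5×10^5 cells/mL, settled 4.5 h at 37 °C, then exposed to compound (3% DMSO in added portion) for 24 h. Washed cells were given ethoxyresorufin, dicoumarol and NADPH in PBS for 150 min at 37 °C. Triplicate; EC50 derived.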

[3] = system: MCF7; test: Toxicity in human MCF7 cells assessed as effect on cell viability after 24 hrs; type: cell-based; conditions: mcf7, 24 h
In short: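 Same MCF-7 plating and 24 h compound exposure as the EROD assay. Medium was then removed, cells were detached with 0.25% trypsin/EDTA and counted.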

[4] = Thermodynamic aqueous solubility in equal volume of ethyl alcohol and 1/15M phosphate buffer at pH 7.4; type: physicochemical; conditions: 1:1 (v/v) ethyl alcohol / 1/15 M phosphate buffer
In short: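 About 1 mg solid ground in agate mortar, suspended in 1.0 mL of a 1:1 mix of 1/15 M phosphate buffer (pH 7.4) and EtOH, shaken 48 h at 25 °C. Filtered (0.22 µm), filtrate diluted in DMF, quantified by reversed-phase C18 HPLC with UV at 263–288 nm against a calibration curve, corrected for dilution.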

[5] = phosphate buffer, read-out: solubility

Row | Compound | solubility [1, 5] [µg/mL] | solubility ([1]; buffer) [µg/mL] | EC50 [2] [nM] | solubility thermodynamic [4] [µg/mL] | Activity [3]
1 | O=C(NC[C@H](NS(=O)(=O)c1ccccc1)C(=O)O)c1ccc(N2CCC(NC3=NCCCN3)CC2)cc1 | < 0.1 |  |  |  | 
2 | O=C(NC[C@H](NS(=O)(=O)c1ccccc1)C(=O)O)c1ccc(N2CCC(NC3=NCCCN3)CC2)c(F)c1 |  | 0.6 (≈ 1.1 µM) |  |  | 
3 | O=C(NC[C@H](NS(=O)(=O)c1ccccc1)C(=O)O)c1ccc(N2CCC[C@H](N=C3NCCCN3)C2)cc1 |  | 3.5 (≈ 6.62 µM) |  |  | 
4 | Cc1cccc(C)c1-c1cc(=O)c2c(ccc3ccccc32)o1 |  |  | > 10000 | 1270 (≈ 4230 µM) | Non-toxic
5 | O=c1cc(-c2ccccc2F)oc2ccc3ccccc3c12 |  |  | 330 | 153 (≈ 527 µM) | Non-toxic
6 | O=c1cc(-c2c(F)cccc2F)oc2ccc3ccccc3c12 |  |  | 200 | 248 (≈ 804 µM) | Non-toxic

Second part, led by results:

Row | solubility [1, 5] [µg/mL] | solubility ([1]; buffer) [µg/mL] | EC50 [2] [nM] | solubility thermodynamic [4] [µg/mL] | Compound | Activity [3]
7 |  |  | 270 | 45.8 (≈ 151 µM) | COc1ccccc1-c1cc(=O)c2c(ccc3ccccc32)o1 | Non-toxic
8 |  |  | 450 | 299 (≈ 1090 µM) | O=c1cc(-c2ccccn2)oc2ccc3ccccc3c12 | Non-toxic
9 |  |  | > 10000 | 262 (≈ 915 µM) | Cc1ccccc1-c1cc(=O)c2c(ccc3ccccc32)o1 | Non-toxic
10 | < 0.15 |  |  | 84.6 (≈ 311 µM) | O=c1cc(-c2ccccc2)oc2ccc3ccccc3c12 [BETA-NAPHTHOFLAVONE] | Non-toxic
